Screening results as filed in PubChem BioAssay.
An excerpt weighted towards active compounds, which were near 3.1% of everything screened.
ATG4B inhibitor: ATG4B (human) cysteine protease inhibition. actives 0.51% (n = 340,000). Q9Y4P1. ATG4B cleavage of LC3-PLA2, NBD-HPC fluorescence, 1 h. inhibition, % at 8.33 µM. AID 504462; in the data active means inhibition above about 40%
Target sequence (Q9Y4P1 whole entry, looked up): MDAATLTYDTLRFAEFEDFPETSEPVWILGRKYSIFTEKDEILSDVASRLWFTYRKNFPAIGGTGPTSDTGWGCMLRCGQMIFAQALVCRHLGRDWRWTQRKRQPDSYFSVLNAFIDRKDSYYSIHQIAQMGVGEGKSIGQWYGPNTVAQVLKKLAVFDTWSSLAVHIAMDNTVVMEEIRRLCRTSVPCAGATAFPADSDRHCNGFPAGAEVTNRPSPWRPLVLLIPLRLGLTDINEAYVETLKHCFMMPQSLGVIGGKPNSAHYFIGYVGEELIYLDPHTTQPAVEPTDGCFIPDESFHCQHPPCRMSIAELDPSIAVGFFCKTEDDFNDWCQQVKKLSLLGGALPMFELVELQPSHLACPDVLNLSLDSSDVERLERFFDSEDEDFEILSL
UHRF1 binding: blocks human UHRF1 binding to methylated DNA. actives 0.75% (n = 370,000). inhibition, % at 4.4 µM. UHRF1 binding to methylated oligo, TR-FRET. Q96T88; in the data active means inhibition above about 21%;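 further: UHRF1 SRA domain binding a hemimethylated CpG hairpin DNA probe; 0% = median of test compound wells and 100% = reference inhibitor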
LEDGF integ inh: blocks HIV-1 LEDGF/p75-dependent DNA integration; TR-FRET IN-LEDGF/p75 DNA integration, Eu/Cy5; inhibition, % at 3.7 µM; actives 0.64% (n = 370,000);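 active means inhibition above the screen-wide mean plus 3 SD, cut at about 13% in these data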;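 further: signal is the Cy5 over europium emission ratio at 671 and 618 nm; 0% = plate median of compound wells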
MBD2 inh: blocks human MBD2 binding to methylated DNA | TR-FRET, MBD2 binding to methylated oligonucleotide | inhibition, % at 4.4 µM | actives 0.31% (n = 370,000); in the data active means inhibition above about 13%
rCAG binder: r(CAG) repeat RNA binding; AID 651821; actives 1.3% (n = 370,000); inhibition, % at 3 µM; TO-PRO-1 dye displacement fluorescence;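 active means inhibition above the plate cutoff, the mean of all test compounds on that plate plus 3 SD, cut at about 35% in these data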;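 further: 0% = DMSO alone and 100% = 100 µM mitoxantrone as full dye displacement; higher means more dye released from RNA so lower well fluorescence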
CSN deneddyl inh: blocks human CSN-mediated cullin deneddylation | Q92905 | Purified CSN, SCF-Nedd8-OG deneddylation, fluorescence polarization | inhibition, % at 12.5 µM | actives 0.38% (n = 360,000) | AID 651999;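 active means pattern-corrected inhibition above about 35%, with an unprinted fluorescence ratio check between 0.5 and 1.5, limit read from the data, passing the limit was not always enough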;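 further: 0% = enzyme with substrate and 100% = substrate without enzyme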
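Assay system: purified human Csn5 enzyme expressed in HEK293T cells; measure: % inhibition; also added: SCFSkp2-Nedd8OG substrate at 10 nM final; technique: fluorescence polarization; times: reaction 90 min, room temperature; medium: Tris buffer pH 7.5, NaCl, DTT, Tween-20, trehalose, ovalbumin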
rCAG bind conf: r(CAG) RNA repeat binding, confirmation; TO-PRO-1 dye displacement fluorescence; AID 652065; actives 70% (n = 4,300); inhibition, % at 3 µM; shares compounds with rCAG binder;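 active means inhibition above a per-plate cutoff, the mean inhibition of sample wells plus 3 SD, cut at about 35% in these data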;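 further: loss of TO-PRO-1 fluorescence as compound displaces dye from 1x1 AA loop RNA; 0% = DMSO only wells and 100% = 100 µM mitoxantrone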
DNA CAG counter: DNA CAG dye complex inhibition counter-screen. shares compounds with rCAG binder. d(CAG) DNA oligo TO-PRO-1 dye displacement, fluorescence. inhibition, % at 3 µM. actives 94% (n = 4,300);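 active means inhibition above its plate's cutoff, the mean test-well inhibition plus 3 SD, cut at about 4.8% in these data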;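 further: 0% = DNA dye mix with DMSO and 100% = 100 µM mitoxantrone; hits displace the dye from DNA and so lower well fluorescence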
* marks the source's active call; other numbers are inactive results; . = not tested or not shown.

SMILES | ATG4B inhibitor | UHRF1 binding | LEDGF integ inh | MBD2 inh | rCAG binder | CSN deneddyl inh | rCAG bind conf | DNA CAG counter
Cc1ccc2oc(C(=O)Nc3ccc(S(=O)(=O)Nc4onc(C)c4C)cc3)cc(=O)c2c1 | -4.6 | -0.7 | 0.1 | 1.9 | 16.2 | 4.5 | . | .
Oc1c(/C=C/C=C/C=Nc2ccccc2)sc(=S)n1Cc1ccccc1 | 10.2 | -3.2 | 0.2 | 2.4 | 45.7* | 25.1 | 38.4* | 19.8*
Nc1c(/C=C2\C=Nc3ccccc32)c(=O)nc2sc(CC(=O)N3CCOCC3)nn12 | -2.4 | -8.0 | -0.1 | -16.4 | 47.6* | 4.2 | 31.3 | 8.7*
O=C(O)CC/C(=N\Nc1ccccc1[N+](=O)[O-])c1cccs1 | 8.2 | . | . | . | . | -3.4 | . | .
Cc1n[nH]c(C)c1S(=O)(=O)N1CCCC(C(=O)O)C1 (stereo unspecified) | -3.1 | -0.4 | -3.5 | 0.1 | 0.6 | -2.9 | . | .
COc1ccccc1N1CCN(C(=O)Cc2c(C(=O)O)[nH]c3ccc(Cl)cc23)CC1 | 11.0 | -1.2 | 0.5 | -3.7 | 38.8* | -1.5 | 41.9* | 11.4*
O=C(O)c1c2c(nc3ccc(S(=O)(=O)N4CCC(C(=O)NCc5ccc(Cl)cc5)CC4)cc13)CCCC2 | 9.1 | -3.5 | -0.3 | -7.7 | 42.2* | 4.8 | 40.4* | 13.1*
O=C(O)COc1ccc(/C=N/NC(=O)/C(=C/C=C/c2ccccc2)NC(=O)c2ccccc2)cc1 | -2.9 | -1.3 | 0.2 | 0.2 | 53.3* | 2.1 | 43.0* | 17.1*
Cc1cccc(C(=O)Nc2nnc(S(=O)(=O)N(C)Cc3ccco3)s2)c1 | -3.8 | -2.2 | -0.8 | 0.2 | 36.5* | 8.2 | 37.4* | 13.5*
CCOC(=O)C1=C(C)N=c2sc(=Cc3ccc(OCC(=O)O)cc3)c(=O)n2C1c1ccc(SC)cc1 (stereo unspecified) | . | 12.7 | 8.7 | -1.9 | 82.3* | 38.4* | 71.1* | 36.8*
COc1ccccc1CNS(=O)(=O)c1cc(CN2C(=O)c3cccnc3C2=O)ccc1OC | -4.5 | -2.7 | 0.9 | -0.8 | 3.9 | -1.8 | . | .
CCc1ccc(N2C(=O)CN(Cc3ccc(OC)c(OC)c3)C2=S)cc1 | -0.2 | 0.0 | -0.9 | -4.2 | -0.6 | -5.2 | . | .
C/C=C/C(=O)N1CCC(C(=O)NCC2COc3ccccc3O2)CC1 (stereo unspecified) | . | 14.1 | -1.9 | -3.4 | 5.5 | . | . | .
O=C(NC(Cc1ccccc1)C(=O)O)/C(=C/c1cccc([N+](=O)[O-])c1)NC(=O)c1cccc(Br)c1 (stereo unspecified) | 7.8 | 1.8 | -0.3 | 6.4 | 48.1* | 2.4 | 50.7* | 15.7*
Cc1ccccc1NC(=O)CCCSc1nc2ccccc2s1 | -3.6 | -2.6 | -0.9 | -1.8 | 0.5 | -8.8 | . | .
COc1ccc(-c2sc(C(=O)c3ccc(Cl)cc3Cl)cc2CC(=O)O)cc1 | 20.7 | 1.7 | 1.4 | -2.1 | 54.5* | -1.4 | 56.4* | 16.9*
CCOc1ccc(NC(=S)NNC(=O)c2cc(Br)ccc2Cl)cc1 | -2.6 | -4.7 | 2.5 | -5.3 | 37.8* | -5.2 | 29.9 | 8.8*
CSc1nc2ccc(Cl)cc2[nH]1 | -2.6 | 3.1 | -0.7 | 5.8 | -0.9 | -1.2 | . | .
Cc1ccccc1C(=O)NNC(=S)Nc1cccc(C(F)(F)F)c1 | 5.1 | 2.1 | 3.4 | 4.9 | 16.7 | -0.1 | . | .
O=C(O)c1ccc(CNS(=O)(=O)c2ccc(Oc3ccccc3Cl)cc2)cc1 | 3.4 | -3.5 | 6.5 | -5.4 | 38.7* | 1.6 | 28.1 | 6.6*
O=C(Nc1ccc(S(=O)(=O)Nc2nccs2)cc1)c1ccc(N2C(=O)c3ccccc3C2=O)cc1 | 17.9 | 3.0 | 0.2 | -1.4 | 44.9* | 67.2* | 56.0* | 24.2*
CCCCCCCCCCCC(=O)c1c(O)cccc1O | 4.2 | 3.0 | 2.1 | 4.4 | 41.1* | 0.1 | 39.3* | 23.5*
